We go through 20 compounds from ChEMBL document CHEMBL1125811, “Potential antitumor agents. 63. Structure-activity relationships for side-chain analogues of the colon 38 active agent 9-oxo-9H-xanthene-4-acetic acid” (J Med Chem, 1991).

The structures appear in SMILES notation. A value given as a limit tells only on which side of the number the result lay.

The species entered for data set [1] is Mus musculus. Description: Ability to cause early haemorrhagic necrosis of colon 38 tumors in mice. It is filed as functional. On the set-up: concentration or dose not given beside the values. In short, it runs like this: (§1)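 Colon 38 fragments implanted s.c. in BDF1 mice and grown to 4-8 mm diameter. Single i.p. dose of sodium salt in water, escalated in 1.5-fold steps up to 750 mg/kg or the maximum nonlethal dose. Triplicate testing, groups of five mice. Tumors excised after 24 h, formalin-fixed, H&E-stained and scored histologically: ++ for 90-100% necrosis, + for 50-90%, - for consistently <50%.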

The nature of data set [2]: Relative measure of lipophilicity was determined by using 4'-(9-acridinylamino)-methanesulfonanilide as internal standard. Format: physicochemical. Particulars: octanol/water. The method, boiled down:
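Rm determined by liquid-liquid chromatography, with AMSA as internal standard.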

Data set [3] deals with Mus musculus. The data set is described as follows: Optimal dose to achieve the level of activity cited in colon 38 tumors after intraperitoneal administration in mice. Format: functional. The method, boiled down:
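BDF1 mice bearing s.c. colon 38 tumors (4-8 mm) given a single i.p. dose of sodium salt in water. Full dose profile run at 1.5-fold intervals. Tumors removed at 24 h for histological necrosis scoring. Optimal dose is the minimum dose in mg/kg reaching the cited activity level.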

Data set [4] is described as follows: Range of dose (highest nontoxic to minimum effective) over which 50-90% necrosis was achieved in mice. Details: unit not given here. The method, boiled down: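 Single i.p. dose of sodium salt in water to BDF1 mice bearing s.c. colon 38 tumors. Doses escalated 1.5-fold. Tumor necrosis read histologically at 24 h. Range recorded from highest nontoxic to minimum effective dose giving 50-90% necrosis, only where activity occurred at more than one dose level.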

Data set [5] is filed under the species Mus musculus. The data set is described as follows: The compound was evaluated for its ability to cause early haemorrhagic necrosis of colon 38 tumors in mice; Value ranges from 50-90%. Format: functional. In short, it runs like this:
as §1

Regarding `COC(C(=O)O)c1cccc2c(=O)c3ccccc3oc12` (configuration not stated), the Activity in the data set listed under Mus musculus [1] is reported as <50%. Also, the Rm in data set [2] was determined as 0.49. This compound also displayed an OD with Mus musculus [3] of 750 mg/kg.
`O=c1c2ccccc2oc2c(CS(=O)(=O)O)cccc12`: the Activity in the data set listed under Mus musculus [1] is <50%. The Rm in data set [2] is -0.59. Also, in the data set with Mus musculus [3], the OD was found to be 330 mg/kg.
`Cc1cccc2c(=O)c3cccc([C@@H](C)C(=O)O)c3oc12`: the Activity in the data set filed under Mus musculus [1] is recorded as >90%. The same compound gave an OD in the data set with Mus musculus [3] of 220 mg/kg. Moreover, the Range in data set [4] was found to be 220.
On to `O=C(O)C(F)c1cccc2c(=O)c3ccccc3oc12` (configuration not stated), for which, in the data set filed under Mus musculus [1], the Activity is reported as <50%. The Rm in data set [2] was 0.75. In the data set with Mus musculus [3], this compound came in with an OD of 750 mg/kg.
Taken in the same sequence, the figures for `O=C(O)COc1cccc2c(=O)c3ccccc3oc12` were <50%, 0.21 and 750 mg/kg.
Turning to `CC(C(=O)O)c1cccc2c(=O)c3ccccc3oc12` (configuration not stated), the Activity in the data set listed under Mus musculus [1] is given as >90%. This compound registered a Rm in data set [2] of 0.85. Also, in the data set on Mus musculus [3], the OD amounted to 500 mg/kg. In data set [4], this compound came in with a Range of 500.
Taken in the same sequence, the figures for `Cc1cccc2c(=O)c3cccc(C(C)C(=O)O)c3oc12` (configuration not stated) were >90%, 0.88, 150 mg/kg and 150.
Consider `CN(C)CCNC(=O)Cc1cccc2c(=O)c3ccccc3oc12`, for which, in the data set listed under Mus musculus [5], the Activity is 90%. Besides, the Rm in data set [2] is on record as -0.27. Also, in the data set on Mus musculus [3], the OD was 750 mg/kg.
Taken in the same sequence, the figures for `O=C(O)C(O)c1cccc2c(=O)c3ccccc3oc12` (configuration not stated) were 90%, 0.04 and 750 mg/kg.
`O=C(O)Cc1cccc2c(=O)c3ccccc3oc12`: the Activity in the data set filed under Mus musculus [1] is recorded as >90%. Further, in data set [2], the Rm stood at 0.64. For the same compound, the OD in the data set on Mus musculus [3] turned out to be 220 mg/kg.
In turn, `NC(C(=O)O)c1cccc2c(=O)c3ccccc3oc12` (configuration not stated) came in with an Activity in the data set filed under Mus musculus [5] of 90%. Besides, the Rm in data set [2] is listed as -0.53. In the data set on Mus musculus [3], this compound returned an OD of 750 mg/kg.
On to `Cc1cccc2c(=O)c3cccc([C@H](C)C(=O)O)c3oc12`, for which the Activity in the data set filed under Mus musculus [1] is listed as >90%. The OD in the data set with Mus musculus [3] turned out to be 65 mg/kg.
With `O=c1c2ccccc2oc2c(CP(=O)(O)O)cccc12`, in the data set listed under Mus musculus [1], the Activity is <50%. Besides, the Rm in data set [2] is recorded as -0.48. The compound further had an OD in the data set on Mus musculus [3] of 750 mg/kg.
`O=C(O)c1cccc2c(=O)c3ccccc3oc12`: the Activity in the data set filed under Mus musculus [1] is recorded as <50%. The Rm in data set [2] is given as 0.49. In addition, the OD with Mus musculus [3] is 220 mg/kg.
As to `CCOP(=O)(O)Cc1cccc2c(=O)c3ccccc3oc12`, the Activity in the data set listed under Mus musculus [1] is <50%. Further, the Rm in data set [2] is recorded as -0.04. Besides, the OD in the data set with Mus musculus [3] turned out to be 750 mg/kg.
Taken in the same sequence, the figures for `N=C(N)SCc1cccc2c(=O)c3ccccc3oc12` were <50%, -0.2 and 220 mg/kg.
Take `Cc1ccc2c(=O)c3cccc(CC(=O)O)c3oc2c1C` [VADIMEZAN]: the Activity in the data set listed under Mus musculus [1] was >90%. Further, in data set [2], the Rm is listed as 0.49. The compound further returned an OD in the data set with Mus musculus [3] of 30 mg/kg. This compound came in with a Range in data set [4] of 30.
`CN(C)CCOC(=O)Cc1cccc2c(=O)c3ccccc3oc12` gave an Activity in the data set filed under Mus musculus [5] of 90%. Further, the Rm in data set [2] was -0.24. Moreover, the OD with Mus musculus [3] was determined as 330 mg/kg.
Turning to `O=C(O)CCc1cccc2c(=O)c3ccccc3oc12`, the Activity in the data set listed under Mus musculus [5] was 90%. This compound registered a Rm in data set [2] of 0.7. Besides, the OD with Mus musculus [3] came out at 500 mg/kg.
Turning to `O=C(Cc1cccc2c(=O)c3ccccc3oc12)NS(=O)(=O)c1ccccc1`, in the data set listed under Mus musculus [1], the Activity is recorded as <50%. Besides, the Rm in data set [2] was 0.51. The OD with Mus musculus [3] stood at 750 mg/kg.
